# Laboratory results taken from ChEMBL document CHEMBL1275331, “Discovery of a novel 5-HT(3) antagonist/5-HT(1A) agonist 3-amino-5,6,7,8-tetrahydro-2-{4-[4-(quinolin-2-yl)piperazin-1-yl]butyl}quinazolin-4(3H)-one (TZB-30878) as an orally bioavailable agent for irritable bowel syndrome” (J Med Chem, 2010).
# Columns and labels:
# [1] = target: Muscarinic acetylcholine receptor M2 (Homo sapiens, UniProt P08172); test: Displacement of [3H]AF-DX384 from human recombinant muscarinic M2 receptor
# [2] = target: 5-hydroxytryptamine receptor 2A (Rattus norvegicus, UniProt P14842); test: Inhibition of rat 5HT2 receptor
# Chain of 5-hydroxytryptamine receptor 2A (P14842 whole entry): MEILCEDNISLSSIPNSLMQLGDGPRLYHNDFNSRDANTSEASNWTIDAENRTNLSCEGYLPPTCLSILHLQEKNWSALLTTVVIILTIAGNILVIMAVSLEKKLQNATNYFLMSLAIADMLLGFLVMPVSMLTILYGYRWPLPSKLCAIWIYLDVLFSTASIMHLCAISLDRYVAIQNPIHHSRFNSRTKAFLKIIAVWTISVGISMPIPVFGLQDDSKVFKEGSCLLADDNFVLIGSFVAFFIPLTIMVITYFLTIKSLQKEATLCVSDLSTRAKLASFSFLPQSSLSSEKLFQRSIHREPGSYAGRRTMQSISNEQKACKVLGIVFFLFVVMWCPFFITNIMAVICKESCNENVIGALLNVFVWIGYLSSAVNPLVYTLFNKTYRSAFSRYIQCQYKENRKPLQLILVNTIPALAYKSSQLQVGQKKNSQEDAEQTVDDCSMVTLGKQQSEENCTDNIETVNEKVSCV
# [3] = target: T1, 5-hydroxytryptamine receptor 3A (Homo sapiens, UniProt P46098); test: Displacement of [3H]BRL-43694 from human recombinant 5HT3 receptor
# T1 sequence (P46098 whole entry): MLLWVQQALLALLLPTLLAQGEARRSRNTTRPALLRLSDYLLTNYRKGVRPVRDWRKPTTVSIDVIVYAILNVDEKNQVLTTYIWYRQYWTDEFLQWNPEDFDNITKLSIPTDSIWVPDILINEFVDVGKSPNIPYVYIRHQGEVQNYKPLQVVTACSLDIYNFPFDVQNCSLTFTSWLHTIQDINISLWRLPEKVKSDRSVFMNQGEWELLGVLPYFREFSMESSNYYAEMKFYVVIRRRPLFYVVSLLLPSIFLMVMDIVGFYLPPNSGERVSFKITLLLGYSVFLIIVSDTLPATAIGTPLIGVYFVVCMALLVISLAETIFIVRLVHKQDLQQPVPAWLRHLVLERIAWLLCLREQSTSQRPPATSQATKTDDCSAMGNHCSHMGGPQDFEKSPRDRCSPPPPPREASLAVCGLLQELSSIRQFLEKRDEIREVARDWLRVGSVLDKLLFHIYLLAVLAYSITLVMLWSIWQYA
# [4] = Ratio of drug level in brain to blood in Sprague-Dawley rat at 3 mg/kg, po after 4 hrs; format: ADME, organism-based; design: dose 3 mg/kg, route oral
# How it was run: (§1)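 Rats dosed 3 mg/kg orally; total compound levels measured in brain and blood at 2, 4 and 8 h, brain/blood ratio derived. Mean ± SD of three rats.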
# [5] = target: 5-hydroxytryptamine receptor 6 (Homo sapiens, UniProt P50406); test: Displacement of [3H]LSD from human recombinant 5HT6 receptor
# Chain of 5-hydroxytryptamine receptor 6 (P50406 whole entry): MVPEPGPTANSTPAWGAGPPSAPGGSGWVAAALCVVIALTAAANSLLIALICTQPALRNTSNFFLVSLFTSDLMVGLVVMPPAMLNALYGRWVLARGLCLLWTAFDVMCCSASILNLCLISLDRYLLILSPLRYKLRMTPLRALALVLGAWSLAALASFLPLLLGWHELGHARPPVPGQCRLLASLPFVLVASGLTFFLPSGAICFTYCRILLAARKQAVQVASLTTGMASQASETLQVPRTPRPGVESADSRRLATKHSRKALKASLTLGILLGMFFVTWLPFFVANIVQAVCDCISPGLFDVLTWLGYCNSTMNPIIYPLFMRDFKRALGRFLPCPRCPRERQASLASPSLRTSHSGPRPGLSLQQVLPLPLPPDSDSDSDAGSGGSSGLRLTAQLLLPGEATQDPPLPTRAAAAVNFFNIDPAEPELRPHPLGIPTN
# [6] = target: T1, 5-hydroxytryptamine receptor 3A; test: Displacement of [3H]BRL-43694 from human 5HT3 receptor expressed in HEK293 cells by liquid scintillation counting; format: cell-based
# How it was run: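 HEK-293 membranes expressing human 5-HT3 were incubated with 0.5 nmol/L [3H]BRL-43694 (final) for 60 min at 25 °C. Buffer: 50 mM Tris-HCl, 5 mM MgCl2, 1 mM EDTA, pH 7.5. Compound came from 270 μmol/L DMSO stock, diluted in buffer. Filtration was through GF/B presoaked in 0.5% polyethyleneimine, with two cold Tris washes. Run in duplicate or triplicate; percent inhibition calculated.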
# [7] = Drug level in Sprague-Dawley rat blood at 3 mg/kg, po after 2 hrs by HPLC analysis; format: ADME, organism-based; design: dose 3 mg/kg, route oral; settings: whole blood, read-out: Drug uptake
# How it was run: (§2)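 Total compound concentration was measured in brain and blood at 2, 4 and 8 h after a single oral 3 mg/kg dose. Brain/blood ratio was also derived. Values are mean ± SD of three rats.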
# [8] = target: Neuropeptide Y receptor type 1 (Homo sapiens, UniProt P25929); test: Displacement of [125I]peptide YY from NPY1 receptor in human SK-N-MC cells; format: cell-based
# Chain of Neuropeptide Y receptor type 1 (P25929 whole entry): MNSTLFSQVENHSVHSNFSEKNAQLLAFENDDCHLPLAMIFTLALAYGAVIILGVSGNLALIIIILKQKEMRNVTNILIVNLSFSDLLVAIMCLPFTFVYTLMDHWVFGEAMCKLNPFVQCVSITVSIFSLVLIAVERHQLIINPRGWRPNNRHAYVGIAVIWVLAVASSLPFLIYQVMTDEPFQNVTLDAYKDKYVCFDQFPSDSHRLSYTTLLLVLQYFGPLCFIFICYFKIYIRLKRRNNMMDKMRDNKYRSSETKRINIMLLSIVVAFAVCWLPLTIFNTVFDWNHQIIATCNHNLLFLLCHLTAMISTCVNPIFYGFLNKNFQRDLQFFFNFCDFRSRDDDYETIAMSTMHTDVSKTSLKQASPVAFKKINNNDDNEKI
# [9] = target: T2, 5-hydroxytryptamine receptor 3A (Cavia porcellus) (UniProt O70212); test: Inhibition of 5HT3 receptor-mediated contraction of guinea pig ileum at 1 umol/L after 20 mins relative to control; format: tissue-based
# T2 sequence (whole entry): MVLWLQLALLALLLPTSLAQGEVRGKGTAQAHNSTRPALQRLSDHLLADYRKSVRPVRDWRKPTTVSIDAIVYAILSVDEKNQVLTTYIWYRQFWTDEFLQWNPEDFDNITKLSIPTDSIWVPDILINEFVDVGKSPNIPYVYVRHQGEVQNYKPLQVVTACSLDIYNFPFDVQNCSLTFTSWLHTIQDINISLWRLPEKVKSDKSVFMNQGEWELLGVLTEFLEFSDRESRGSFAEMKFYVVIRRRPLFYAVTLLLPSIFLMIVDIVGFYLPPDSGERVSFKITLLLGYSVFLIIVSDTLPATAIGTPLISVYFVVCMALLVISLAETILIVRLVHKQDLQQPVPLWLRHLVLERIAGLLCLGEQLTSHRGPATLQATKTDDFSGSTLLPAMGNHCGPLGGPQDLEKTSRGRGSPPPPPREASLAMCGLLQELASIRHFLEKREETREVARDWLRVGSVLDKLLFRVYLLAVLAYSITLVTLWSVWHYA
# How it was run: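 Ileum strips in Tyrode solution at 37 °C, gassed 5% CO2/95% O2, isotonic contractions under 1 g load. After at least 3 stable contractions to 10 μM 2-methyl-5-HT, tissue exposed to compound or DMSO vehicle for 20 min, then 10 μM 2-methyl-5-HT re-added; contraction expressed as % inhibition of control.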
# [10] = target: 5-hydroxytryptamine receptor 7 (Homo sapiens, UniProt P34969); test: Displacement of [3H]LSD from human recombinant 5HT7 receptor
# Chain of 5-hydroxytryptamine receptor 7 (P34969 whole entry): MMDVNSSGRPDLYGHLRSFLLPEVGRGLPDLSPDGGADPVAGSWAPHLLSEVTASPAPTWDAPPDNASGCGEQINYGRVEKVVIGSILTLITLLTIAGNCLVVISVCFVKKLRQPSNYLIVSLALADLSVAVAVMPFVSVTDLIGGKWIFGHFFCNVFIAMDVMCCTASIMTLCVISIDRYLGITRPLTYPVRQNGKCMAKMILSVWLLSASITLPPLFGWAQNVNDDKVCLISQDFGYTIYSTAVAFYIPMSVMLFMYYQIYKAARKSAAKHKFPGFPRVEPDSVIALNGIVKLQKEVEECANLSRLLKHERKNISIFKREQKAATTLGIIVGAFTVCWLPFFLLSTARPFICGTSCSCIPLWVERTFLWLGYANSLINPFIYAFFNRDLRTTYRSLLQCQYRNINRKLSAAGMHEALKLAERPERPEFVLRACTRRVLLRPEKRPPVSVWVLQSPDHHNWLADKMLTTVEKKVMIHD
# [11] = Drug level in Sprague-Dawley rat blood at 3 mg/kg, po after 8 hrs by HPLC analysis; format: ADME, organism-based; design: dose 3 mg/kg, route oral; settings: whole blood, read-out: Drug uptake; how it was run: as §2
# D(2) dopamine receptor = D(2) dopamine receptor (Homo sapiens, UniProt P14416); test: Displacement of [3H]spiperone from human recombinant dopamine D2 receptor
# Chain of D(2) dopamine receptor (P14416 whole entry): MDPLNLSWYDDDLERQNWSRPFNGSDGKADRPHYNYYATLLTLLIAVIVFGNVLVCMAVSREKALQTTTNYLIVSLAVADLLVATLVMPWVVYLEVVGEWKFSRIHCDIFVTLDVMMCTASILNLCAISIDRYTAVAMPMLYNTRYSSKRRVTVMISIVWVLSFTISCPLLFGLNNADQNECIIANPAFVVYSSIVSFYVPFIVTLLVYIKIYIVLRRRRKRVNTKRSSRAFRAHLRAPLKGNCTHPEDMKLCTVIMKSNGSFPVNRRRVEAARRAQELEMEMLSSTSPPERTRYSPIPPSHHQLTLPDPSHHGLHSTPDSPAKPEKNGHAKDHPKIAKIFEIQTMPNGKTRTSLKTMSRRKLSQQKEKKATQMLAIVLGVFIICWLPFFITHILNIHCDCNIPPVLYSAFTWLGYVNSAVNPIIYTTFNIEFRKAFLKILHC
# Rattus norvegicus = test: […] activity in rat assessed as inhibition of 5HT-induced bradycardia at 10 ug/kg, iv by von Benzold-Jarisch reflex assay; format: functional
# [12] = Ratio of drug level in brain to blood in Sprague-Dawley rat at 3 mg/kg, po after 2 hrs; format: ADME, organism-based; design: dose 3 mg/kg, route oral; how it was run: as §1
# [13] = Drug level in Sprague-Dawley rat brain at 3 mg/kg, po after 2 hrs by HPLC analysis; format: ADME, organism-based; design: dose 3 mg/kg, route oral; settings: read-out: Drug uptake; how it was run: as §2
# [14] = target: T3, 5-hydroxytryptamine receptor 1A (Homo sapiens, UniProt P08908); test: Displacement of [3H]8-OH-DPAT from human 5HT1A receptor expressed in CHO cells by liquid scintillation counting; format: cell-based
# T3 sequence (P08908 whole entry): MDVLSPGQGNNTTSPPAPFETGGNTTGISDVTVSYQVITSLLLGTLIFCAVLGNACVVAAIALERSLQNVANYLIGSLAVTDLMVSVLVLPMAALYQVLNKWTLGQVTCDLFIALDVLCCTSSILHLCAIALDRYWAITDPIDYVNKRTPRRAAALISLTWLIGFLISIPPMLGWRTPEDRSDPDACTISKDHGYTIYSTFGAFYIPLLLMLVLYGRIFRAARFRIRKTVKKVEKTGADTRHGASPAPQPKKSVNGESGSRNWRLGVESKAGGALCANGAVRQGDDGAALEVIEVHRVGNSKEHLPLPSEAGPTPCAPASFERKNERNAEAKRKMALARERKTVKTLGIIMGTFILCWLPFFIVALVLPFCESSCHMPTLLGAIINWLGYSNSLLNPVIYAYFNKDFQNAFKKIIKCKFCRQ
# How it was run: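 CHO-cell membranes with human 5-HT1A were incubated with 0.25 nmol/L [3H]8-OH-DPAT (final) for 60 min at 27 °C. Buffer: 50 mM Tris-HCl, 10 mM MgSO4, 0.5 mM EDTA, 0.1% ascorbic acid, pH 7.4. Compound came from 270 μmol/L DMSO stock, diluted in buffer. Filtration was through GF/C presoaked in 0.3% polyethyleneimine, with two cold Tris washes. Run in duplicate or triplicate; percent inhibition of binding calculated.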
# Chain of Muscarinic acetylcholine receptor M2 (P08172 whole entry): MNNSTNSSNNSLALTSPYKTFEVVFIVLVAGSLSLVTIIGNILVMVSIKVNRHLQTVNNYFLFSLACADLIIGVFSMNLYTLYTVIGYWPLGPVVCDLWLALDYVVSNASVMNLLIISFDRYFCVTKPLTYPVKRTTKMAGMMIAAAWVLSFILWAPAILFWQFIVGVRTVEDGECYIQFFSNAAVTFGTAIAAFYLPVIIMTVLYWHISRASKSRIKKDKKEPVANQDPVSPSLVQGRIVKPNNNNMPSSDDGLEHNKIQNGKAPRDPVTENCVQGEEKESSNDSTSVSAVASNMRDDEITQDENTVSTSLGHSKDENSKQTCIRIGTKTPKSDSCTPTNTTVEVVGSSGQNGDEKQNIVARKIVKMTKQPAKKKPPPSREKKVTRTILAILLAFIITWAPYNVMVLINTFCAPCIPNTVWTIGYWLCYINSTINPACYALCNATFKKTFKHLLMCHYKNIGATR
structure (smiles),measurement,setting,value
Nn1c(CCCCN2CCN(c3ccc4ccccc4n3)CC2)nc2c(c1=O)CCCC2,IC50,[1],> 1000 nM
same,IC50,[2],100 nM
same,IC50,[3],> 8.93 nM
same,Kp at 4 h,[4],4.4
same,IC50,[5],> 1000 nM
same,IC50,[6],8.9 nM
same,concentration at 2 h,[7],66.5 nM
same,IC50,[8],> 1000 nM
same,inhibition,[9],96.8%
same,IC50,[10],1000 nM
same,concentration at 8 h,[11],9.97 nM
same,IC50,D(2) dopamine receptor,> 1000 nM
same,inhibition in vivo at 0.01 mg/kg,Rattus norvegicus,≤ 64%
same,Kp at 2 h,[12],2.56
same,concentration at 2 h,[13],160 nM
same,IC50,[14],1.4 nM
